# Assay results reported in paper PMC3160560 (Investigational New Drugs, 2010).
# Read-outs that look alike come from different tables or passages of the source.
# Assays:
# ret proto-oncogene (RET) = settings: read-out: IC50 RET; panel of 32 kinases; cited from earlier work
# aurora-A (AURKA) = settings: read-out: IC50 aurora-A; cited from earlier work
# aurora-C (AURKC) = settings: read-out: IC50 aurora-C; cited from earlier work
# [1] = test system: ATP-binding cassette B1 (ABCB1/MDR1); settings: in vitro; ref unpublished data (b4), 26; cited from earlier work
# [2] = toxicity in first treatment cycle; type: in vivo, human; settings: for Neutropenia grade 3–4: No (No. patients) / Neutropenia grade 3–4: Yes (No. patients): cycle 1, RP2D
# Method in brief: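 Adverse events in cycle 1 were graded by NCI-CTC v3.0. Phase II patients received 330 mg/m2 on days 1, 8 and 15 (6-h) or 500 mg/m2 on days 1 and 15 (24-h) every 28 days. Genotypes were compared by two-sided chi-square.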
# [3] = target: fms-related tyrosine kinase 3 (FLT3); settings: read-out: IC50 FLT3; panel of 32 kinases; cited from earlier work
# [4] = target: vascular endothelial growth factor receptor 3 (FLT4, VEGFR3); settings: read-out: IC50 FLT4 (VEGFR3); panel of 32 kinases; cited from earlier work
# [5] = test system: ATP-binding cassette G2 (ABCG2/BCRP); settings: in vitro; ref unpublished data (b4), 26; cited from earlier work
# [6] = pharmacokinetics in phase I cancer patients; type: in vivo, human
# Method in brief: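 In the phase I trial, the test compound was given IV on days 1, 8 and 15 every 28 days. Doses were 45–400 mg/m2 by 6-h infusion or 250–330 mg/m2 by 3-h infusion. Blood was sampled on days 1–4, 8, 15–18 and 22 of cycle 1. Clearance (L/hour/m2) came from non-compartmental analysis. Genotypes came from TaqMan assays on blood DNA and were compared by t-test/ANOVA.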
# aurora-B (AURKB) = settings: read-out: IC50 aurora-B; cited from earlier work
# [7] = test system: histone H3 phosphorylation; test: histone H3 phosphorylation in skin biopsies by immunohistochemistry; type: in vivo, human
# Method in brief: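 Skin biopsies were taken at baseline and 10 min before the end of the first infusion of cycle 1. Phospho-histone H3 was stained by immunohistochemistry, giving the % change in positive cells. AURKB genotypes were compared by t-test/ANOVA.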
# [8] = cited from earlier work
# [9] = AURKA 91A > T AT, total 6 patients
# [10] = AURKA 169G > A GA, total 11 patients
# [11] = AURKA 169G > A GG, total 18 patients
# [12] = AURKB 893G > A GA, total 8 patients
# [13] = FLT3 738C > T CC, total 5 patients
# [14] = FLT3 738C > T TT, total 10 patients
# [15] = FLT4 1480A > G AG, total 7 patients
# [16] = KDR 54G > A AA, total 5 patients
# [17] = KDR 54G > A GA, total 16 patients
# [18] = KDR 54G > A GG, total 9 patients
# [19] = KDR 1192G > A GA, total 3 patients
# [20] = KDR −92G > A AG, total 7 patients
# [21] = KDR −92G > A GG, total 20 patients
# [22] = KDR −604T > C TT, total 6 patients
# [23] = RET 135G > A AA, total 3 patients (3 missing)
# [24] = RET 135G > A GA, total 8 patients (3 missing)
# [25] = RET 37412G > A GA, total 5 patients
smiles,measurement,setting,value
CO[C@@H](C(=O)N1Cc2n[nH]c(NC(=O)c3ccc(N4CCN(C)CC4)cc3)c2C1)c1ccccc1 [Danusertib],IC50,ret proto-oncogene (RET),< 500 nM
same,IC50,aurora-C (AURKC),61 nM
same,substrate for efflux protein ABCB1,[1],substrate
same,Any toxicity grade 1–4 during cycle 1,[2]; All patients N = 63,51 (81) n (%)
same,Any toxicity grade 3 or 4 during cycle 1,[2]; All patients N = 63,22 (35) n (%)
same,Febrile neutropenia during cycle 1,[2]; All patients N = 63,1 (2) n (%)
same,Neutropenia grade 1–4 during cycle 1,[2]; All patients N = 63,34 (54) n (%)
same,Neutropenia grade 3 or 4 during cycle 1,[2]; All patients N = 63,18 (29) n (%)
same,Any toxicity grade 1–4 during cycle 1,[2]; Phase I patients N = 48,37 (77) n (%)
same,Any toxicity grade 3 or 4 during cycle 1,[2]; Phase I patients N = 48,15 (31) n (%)
same,Febrile neutropenia during cycle 1,[2]; Phase I patients N = 48,1 (2) n (%)
same,Neutropenia grade 1–4 during cycle 1,[2]; Phase I patients N = 48,25 (52) n (%)
same,Neutropenia grade 3 or 4 during cycle 1,[2]; Phase I patients N = 48,12 (25) n (%)
same,Any toxicity grade 1–4 during cycle 1,[2]; RP2D patients N = 30,28 (93) n (%)
same,Any toxicity grade 3 or 4 during cycle 1,[2]; RP2D patients N = 30,15 (50) n (%)
same,Febrile neutropenia during cycle 1,[2]; RP2D patients N = 30,1 (3) n (%)
same,Neutropenia grade 1–4 during cycle 1,[2]; RP2D patients N = 30,19 (63) n (%)
same,Neutropenia grade 3–4: No (No. patients),[2]; [9],2
same,Neutropenia grade 3–4: Yes (No. patients),[2]; [9],4
same,Neutropenia grade 3–4: No (No. patients),"[2]; AURKA 91A > T TT, total 4 patients",4
same,Neutropenia grade 3–4: No (No. patients),"[2]; AURKA 169G > A AA, total 1 patient",1
same,Neutropenia grade 3–4: No (No. patients),[2]; [10],6
same,Neutropenia grade 3–4: Yes (No. patients),[2]; [10],5
same,Neutropenia grade 3–4: No (No. patients),[2]; [11],10
same,Neutropenia grade 3–4: Yes (No. patients),[2]; [11],8
same,Neutropenia grade 3–4: No (No. patients),[2]; [12],6
same,Neutropenia grade 3–4: Yes (No. patients),[2]; [12],2
same,Neutropenia grade 3–4: No (No. patients),[2]; [13],4
same,Neutropenia grade 3–4: Yes (No. patients),[2]; [13],1
same,Neutropenia grade 3–4: Yes (No. patients),"[2]; FLT3 738C > T CT, total 15 patients",8
same,Neutropenia grade 3–4: No (No. patients),[2]; [14],6
same,Neutropenia grade 3–4: Yes (No. patients),[2]; [14],4
same,Neutropenia grade 3–4: No (No. patients),[2]; [15],5
same,Neutropenia grade 3–4: Yes (No. patients),[2]; [15],2
same,Neutropenia grade 3–4: No (No. patients),[2]; [16],2
same,Neutropenia grade 3–4: Yes (No. patients),[2]; [16],3
same,Neutropenia grade 3–4: No (No. patients),[2]; [17],10
same,Neutropenia grade 3–4: Yes (No. patients),[2]; [17],6
same,Neutropenia grade 3–4: No (No. patients),[2]; [18],5
same,Neutropenia grade 3–4: Yes (No. patients),[2]; [18],4
same,Neutropenia grade 3–4: No (No. patients),[2]; [19],2
same,Neutropenia grade 3–4: Yes (No. patients),[2]; [19],1
same,Neutropenia grade 3–4: No (No. patients),"[2]; KDR 1192G > A GG, total 27 patients",15
same,Neutropenia grade 3–4: Yes (No. patients),"[2]; KDR 1719A > T AA, total 1 patient",1
same,Neutropenia grade 3–4: No (No. patients),"[2]; KDR 1719A > T AT, total 15 patients",8
same,Neutropenia grade 3–4: Yes (No. patients),"[2]; KDR 1719A > T TT, total 14 patients",5
same,Neutropenia grade 3–4: No (No. patients),"[2]; KDR −92G > A AA, total 3 patients",3
same,Neutropenia grade 3–4: No (No. patients),[2]; [20],4
same,Neutropenia grade 3–4: Yes (No. patients),[2]; [20],3
same,Neutropenia grade 3–4: No (No. patients),[2]; [21],10
same,Neutropenia grade 3–4: Yes (No. patients),[2]; [21],10
same,Neutropenia grade 3–4: Yes (No. patients),"[2]; KDR −604T > C CC, total 9 patients",2
same,Neutropenia grade 3–4: Yes (No. patients),"[2]; KDR −604T > C TC, total 15 patients",8
same,Neutropenia grade 3–4: No (No. patients),[2]; [22],3
same,Neutropenia grade 3–4: Yes (No. patients),[2]; [22],3
same,Neutropenia grade 3–4: No (No. patients),[2]; [23],1
same,Neutropenia grade 3–4: Yes (No. patients),[2]; [23],2
same,Neutropenia grade 3–4: No (No. patients),[2]; [24],6
same,Neutropenia grade 3–4: Yes (No. patients),[2]; [24],2
same,Neutropenia grade 3–4: No (No. patients),"[2]; RET 37412G > A AA, total 1 patient",1
same,Neutropenia grade 3–4: No (No. patients),[2]; [25],2
same,Neutropenia grade 3–4: Yes (No. patients),[2]; [25],3
same,Neutropenia grade 3–4: Yes (No. patients),"[2]; RET 37412G > A GG, total 24 patients",10
same,IC50,[3],< 500 nM
same,IC50,[4],< 500 nM
same,substrate for efflux protein ABCG2,[5],substrate
same,Clearance d1c1 Mean,"[6]; ABCB1 1236C > T CC, 16 patients",17.8 L/hour/m^2
same,Clearance d1c1 Mean,"[6]; ABCB1 1236C > T CT, 21 patients",18.3 L/hour/m^2
same,Clearance d1c1 Mean,"[6]; ABCB1 1236C > T TT, 10 patients",18.6 L/hour/m^2
same,Clearance d1c1 Mean,"[6]; ABCB1 2677G > A/T GG, 17 patients",18.2 L/hour/m^2
same,Clearance d1c1 Mean,"[6]; ABCB1 2677G > A/T GT, 20 patients",18.5 L/hour/m^2
same,Clearance d1c1 Mean,"[6]; ABCB1 2677G > A/T TT, 10 patients",17.7 L/hour/m^2
same,Clearance d1c1 Mean,"[6]; ABCB1 3435C > T CC, 13 patients",19.5 L/hour/m^2
same,Clearance d1c1 Mean,"[6]; ABCB1 3435C > T CT, 21 patients",17.7 L/hour/m^2
same,Clearance d1c1 Mean,"[6]; ABCB1 3435C > T TT, 13 patients",17.8 L/hour/m^2
same,Clearance d1c1 Mean,"[6]; ABCG2 346G > A GA, 2 patients",18.6 L/hour/m^2
same,Clearance d1c1 Mean,"[6]; ABCG2 346G > A GG, 45 patients",18.2 L/hour/m^2
same,Clearance d1c1 Mean,"[6]; ABCG2 421C > A CA, 11 patients",18.8 L/hour/m^2
same,Clearance d1c1 Mean,"[6]; ABCG2 421C > A CC, 36 patients",18.1 L/hour/m^2
same,Clearance d1c1 Mean,"[6]; ABCG2 15994G > A AA, 3 patients",16.5 L/hour/m^2
same,Clearance d1c1 Mean,"[6]; ABCG2 15994G > A GA, 21 patients",18.2 L/hour/m^2
same,Clearance d1c1 Mean,"[6]; ABCG2 15994G > A GG, 23 patients",18.5 L/hour/m^2
same,Clearance d1c1 Mean,"[6]; FMO3 15167G > A AA, 12 patients",16.9 L/hour/m^2
same,Clearance d1c1 Mean,"[6]; FMO3 15167G > A GA, 20 patients",18.1 L/hour/m^2
same,Clearance d1c1 Mean,"[6]; FMO3 15167G > A GG, 15 patients",19.5 L/hour/m^2
same,Clearance d1c1 Mean,"[6]; FMO3 18281G > A AA, 1 patient",34.0 L/hour/m^2
same,Clearance d1c1 Mean,"[6]; FMO3 18281G > A GA, 11 patients",17.2 L/hour/m^2
same,Clearance d1c1 Mean,"[6]; FMO3 18281G > A GG, 35 patients",18.1 L/hour/m^2
same,Clearance d1c1 Mean,"[6]; FMO3 21443A > G AA, 27 patients",19.2 L/hour/m^2
same,Clearance d1c1 Mean,"[6]; FMO3 21443A > G AG, 18 patients",16.9 L/hour/m^2
same,Clearance d1c1 Mean,"[6]; FMO3 21443A > G GG, 2 patients",16.4 L/hour/m^2
same,"Clearance day 1 cycle 1, Median ± SD","[6]; phase I patients, n = 47",17.8 ± 5.8 L/hour/m^2
same,decrease in histone H3 phosphorylation,"[7]; AURKB 893G > A heterozygous genotype (GA), SD 12.2%",84%
same,decrease in histone H3 phosphorylation,"[7]; AURKB 893G > A homozygous wild type genotype (GG), SD 13.3%",91%
same,"Histone H3 phosphorylation, % change in number of positive cells, Median ± SD","[7]; phase I patients, n = 28, skin, baseline vs 10 min before end of first infusion",-92.3 ± 13.1 Δ%
same,clearance,[8]; 3-hour infusion schedule,16.2 L/hour/m^2
same,clearance,[8]; 6-hour infusion schedule,18.0 L/hour/m^2
same,dose linearity of pharmacokinetics,"[8]; over the dose-range studied, phase I",linear pharmacokinetics
same,elimination half-life,"[8]; phase I study, intravenous",about 30 h
same,plasma clearance (range),"[8]; phase I study, intravenous",10 to 59 L/h
